Compound activity as filed in PubChem BioAssay.
S100A4 MyoIIA = inhibitors of human S100A4 binding to myosin IIA peptide. P26447. S100A4/TAMRA-MyoIIA peptide fluorescence polarization. inhibition, % at 10.7 µM. 360,000 compounds, 0.14% hits;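 active means mean inhibition of at least 70% across replicates, with every replicate also reaching that level; inconclusive means mean inhibition reaches 70% but some replicates fall short; inactive means mean inhibition below 70%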
Target sequence (P26447 whole entry, looked up): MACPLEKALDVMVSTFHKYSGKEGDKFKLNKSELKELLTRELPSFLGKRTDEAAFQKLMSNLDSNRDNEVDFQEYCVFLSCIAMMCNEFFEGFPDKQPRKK
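Test system: S100A4 monomer protein. Medium: HEPES buffer with Ca2+, pH 7.2. Reagent: fluorescent myosin IIA peptide, 5 nM. Compound dosing: single-point compound testing. Timing: 5 min between mix addition and reading. Benchmarks: DMSO neutral and TFP positive wells.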
CAL PDZ FP-1 = inhibitors of human CAL PDZ peptide binding; AID 602252; Q9HD26; 300,000 compounds, 0.92% hits; purified CAL PDZ, TMR-peptide fluorescence polarization, 1 h; inhibition, % at 24.9 µM;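 active means mean inhibition of at least 30% with at least half of replicates also reaching 30%; inconclusive means no clear call, values can overlap the other calls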
C2C12 statin = suppressors of simvastatin-induced myotoxicity in C2C12 myotubes | ATP luminescence, 48 h; scaled: DMSO 0, geranylgeraniol control 100 | rescue of ATP level, % at 7.49 µM | 330,000 compounds, 0.78% hits | AID 602340;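 active means mean ATP rescue above about 67%, or every replicate alone reaching that limit, limit read from the data, passing the limit was not always enough; inconclusive means no clear call, values can overlap the other calls; inactive means mean under the limit and some replicate under it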;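 further: myotubes were challenged with 10 µM simvastatin during compound exposure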
CAL PDZ FP-2 = blocks peptide binding to human CAL PDZ domain. Q9HD26. purified CAL PDZ, TMR-peptide fluorescence polarization, 1 h. inhibition, % at 20 µM. 330,000 compounds, 0.02% hits;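 active means highest replicate inhibition of at least 40%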
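Material – purified CerCALP PDZ construct · Detection – FP readout, S and P plane fluorescence · Measure – percent inhibition from loss of millipolarization · Controls – unlabelled peptide for full inhibition, DMSO wells as neutral · Probe or stimulus – TMR-labelled reporter peptide T*-PRC34 bound in PDZ groove · Times – 1 h at RT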
CDK5 p35 inh = CDK5/p35 (human) kinase inhibition | Recombinant CDK5/p35, ADP-Glo luminescence, 60 min | AID 488839 | 330,000 compounds, 0.01% hits | inhibition, % at 10 µM;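 active means highest replicate inhibition of at least 50% and at least 75% of replicates reaching 50%; inconclusive means only one of the two criteria met; inactive means both criteria failed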
Target sequence (Q00535 whole entry, looked up): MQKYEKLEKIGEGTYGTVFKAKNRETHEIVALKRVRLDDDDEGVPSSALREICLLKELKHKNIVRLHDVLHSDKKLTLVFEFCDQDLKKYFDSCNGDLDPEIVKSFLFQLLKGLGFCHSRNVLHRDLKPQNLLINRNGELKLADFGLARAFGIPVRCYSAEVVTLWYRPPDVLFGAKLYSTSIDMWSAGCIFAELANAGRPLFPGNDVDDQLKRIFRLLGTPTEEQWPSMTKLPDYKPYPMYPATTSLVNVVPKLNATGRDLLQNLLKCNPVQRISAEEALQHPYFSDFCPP
Target sequence (Q15078 whole entry, looked up): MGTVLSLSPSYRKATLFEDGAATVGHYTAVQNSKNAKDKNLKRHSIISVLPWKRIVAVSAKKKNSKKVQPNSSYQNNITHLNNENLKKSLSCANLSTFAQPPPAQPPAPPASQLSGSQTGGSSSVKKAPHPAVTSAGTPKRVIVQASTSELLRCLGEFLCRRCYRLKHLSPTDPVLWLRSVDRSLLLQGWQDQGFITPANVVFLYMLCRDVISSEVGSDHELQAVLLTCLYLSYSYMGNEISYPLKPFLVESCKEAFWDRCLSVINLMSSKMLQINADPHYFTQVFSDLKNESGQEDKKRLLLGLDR
dFosB act-1 = activators of mouse delta FosB homodimer. P13346. activation, % at 25 µM. 340,000 compounds, 0.99% hits. purified delta FosB, TAMRA-CDK5 oligo fluorescence polarization; percent of positive-control signal above neutral wells;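 active means mean activation above about 17%, with every replicate also reaching it, limit read from the data, passing the limit was not always enough; inconclusive means only one of the two conditions met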
dFosB act-2 = enhances mouse delta FosB homodimer binding to DNA | AID 588690 | 2,400 tested, under 10 active | purified delta FosB, TAMRA-CDK5 oligo fluorescence polarization; normalised: neutral wells 0, positive control 100 | shares compounds with dFosB act-1 | activation, % at 24.9 µM;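 active means highest replicate activation at or above 34% and every replicate reaching that threshold; inconclusive means meets only one of the two criteria; inactive means meets neither criterion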;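 further: higher polarization means more probe DNA bound by delta FosB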
Large screens that a line does not name were inactive (follow-up assays come after a bar, where shown). Hits are enriched below; roughly 2% of the tested compounds scored in any of these assays.

O=C(C[C@@H]1CC[C@@H](NC(=O)Cc2ccccn2)[C@@H](CO)O1)NCCCN1CCOCC1	none (no result: CAL PDZ FP-1, CAL PDZ FP-2, CDK5 p35 inh, dFosB act-1)
CC(=O)c1ccc(OCC(=O)Nc2ccccc2C(=O)NC2CC2)cc1	dFosB act-1 30.3 | dFosB act-2 inactive
CC1CC(=O)N(c2ccc(C(C)C)cc2)C(=O)C1	none
CN(C)CCCn1c(SCC(=O)N2c3ccccc3Sc3ccccc32)nc2ccccc2c1=O	dFosB act-1 24.5 | dFosB act-2 inactive
CCOc1cc2[nH]c(=S)n(Cc3ccc(C(=O)NCCCN(CC)CC)cc3)c(=O)c2cc1OCC	dFosB act-1 30 | dFosB act-2 inactive
C[C@@H]1CN([C@@H](C)CO)S(=O)(=O)c2ccc(C3=CCCCC3)cc2O[C@@H]1CN(C)C(=O)Cc1ccncc1	none (no result: CAL PDZ FP-1, CAL PDZ FP-2, CDK5 p35 inh, dFosB act-1)
COc1cccc(Oc2ccc(C(F)(F)F)cc2NC(=O)CN2C(=O)NC3(CCCC3)C2=O)c1	dFosB act-1 45 | dFosB act-2 inactive
O=C(Cn1nc(-c2ccccc2)ccc1=O)Nc1ccc(-n2cnnn2)cc1	dFosB act-1 58 | dFosB act-2 inactive
COc1cccc(C(=O)Nc2cnn(C(C)C)c2)c1	none (no result: C2C12 statin)
Nc1nc(CN2CCc3ccccc3C2)nc(Nc2ccccc2)n1	dFosB act-1 26.6 (no result: S100A4 MyoIIA) | dFosB act-2 inactive
Cc1cc(Br)ccc1SCC(=O)OC/C(O)=C(\C#N)c1nc2ccccc2[nH]1	dFosB act-1 52 (no result: C2C12 statin) | dFosB act-2 inactive
COc1ccc(C)cc1NC(=O)CCC(=O)Nc1nnc(C2CCCCC2)s1	dFosB act-1 40 | dFosB act-2 inactive
COc1cccc(-c2cc(C(=O)N3CCN(S(=O)(=O)c4ccc(Br)cc4)CC3)[nH]n2)c1	dFosB act-1 75.0 | dFosB act-2 inactive
COC(=O)c1nnn(-c2ccccc2)c1N	none (no result: S100A4 MyoIIA)
CCCCn1c(SCC(=O)NCc2ccco2)nc2ccccc2c1=O	dFosB act-1 18.0 (no result: S100A4 MyoIIA) | dFosB act-2 inactive
Nc1nonc1-c1nc2ccccc2n1CC(=O)Nc1ccccc1	dFosB act-1 33.1 | dFosB act-2 inactive
CCOc1ccc(NC(=O)CNC(=O)c2nn(-c3ccc(OC)c(OC)c3)c(=O)c3ccccc23)cc1	dFosB act-1 76 | dFosB act-2 inactive
Nc1nc2c(c(=O)[nH]1)C(c1ccccc1)C1=C(N2)c2ccccc2C1=O (stereo not given)	none (no result: C2C12 statin)
Cc1ccc(COc2ccc(/C=N/NC(=O)c3nnn(-c4nonc4N)c3COc3ccc(F)cc3)cc2)cc1	dFosB act-1 48 (no result: C2C12 statin) | dFosB act-2 inactive
CC(C)CC1NC(=O)c2ccccc2-n2c1nc1ccccc1c2=O (stereo not given)	none (no result: CAL PDZ FP-1, C2C12 statin, CAL PDZ FP-2, CDK5 p35 inh, dFosB act-1)
COc1ccc(-c2cc(C(=O)Nc3ccc(C(N)=O)cc3)c3ccccc3n2)cc1	dFosB act-1 37.2 | dFosB act-2 inactive
CCOc1ccc(C=NNc2ccc(S(=O)(=O)Nc3ccccc3C(=O)O)cc2[N+](=O)[O-])cc1	none
CCCSc1nc2c(cnn2-c2ccc(F)cc2)c(=O)[nH]1	dFosB act-1 47.9 | dFosB act-2 inactive
Cc1ccc(Cn2c(=S)[nH]c3ccc(N4CCOCC4)cc3c2=O)o1	none (no result: S100A4 MyoIIA, C2C12 statin)
CCN(CC)S(=O)(=O)c1ccc(N2CCOCC2)c(NC(=O)c2cccc3c(=O)c(C)c(-c4ccccc4)oc23)c1	none
NC(=O)c1nsc(C(=O)N(c2ccccc2)C(C(=O)NC2CCCCC2)c2ccc(O)cc2)c1N (stereo not given)	dFosB act-1 19 | dFosB act-2 inactive
CC(=O)NC1C(=O)N(CCN2CCOCC2)c2ccc(Cl)cc21 (stereo not given)	none
O=C(NC(=S)Nc1ccc(F)c(Cl)c1)C1CC1	none (no result: C2C12 statin)
O=C(CNC(=O)c1cccc(Br)c1)N/N=C/c1ccc2c(c1)OCO2	dFosB act-1 18 | dFosB act-2 inactive
COc1cc(NC(=O)c2cc(-c3cccnc3)nc3ccc(Br)cc23)cc(OC)c1	dFosB act-1 63.1 | dFosB act-2 inactive
Cc1nc(-c2cccc(NC(=O)c3ccc(Br)o3)c2)cs1	none (no result: C2C12 statin)
C[C@@H]1CN([C@@H](C)CO)C(=O)c2c(c3ccccc3n2C)-c2ccccc2CO[C@@H]1CN(C)C	none (no result: CAL PDZ FP-1, CAL PDZ FP-2, CDK5 p35 inh, dFosB act-1)
O=C(CSc1nnc(CCc2nc3ccccc3[nH]2)n1-c1ccccc1)NCc1ccco1	none (no result: S100A4 MyoIIA, C2C12 statin, CDK5 p35 inh)
O=S(=O)(c1cnc[nH]1)N1CCc2ccccc21	dFosB act-1 20 (no result: S100A4 MyoIIA) | dFosB act-2 inactive
COc1ccccc1-c1cnc2c(c1)C(=O)N([C@@H](C)CO)C[C@@H](C)[C@@H](CN(C)CC1CC1)O2	none (no result: CAL PDZ FP-1, C2C12 statin, CAL PDZ FP-2, CDK5 p35 inh, dFosB act-1)
O=C(Cn1c2ccc(F)cc2c2nc3n(c(=O)c21)CCS3)Nc1ccccc1C(F)(F)F	dFosB act-1 50 (no result: C2C12 statin) | dFosB act-2 inactive
COc1cc(OC)c2ccc(=O)oc2c1C(CCN1CCCC(C)C1)c1ccc2c(c1)OCO2 (stereo not given)	none
N#CCCN(Cc1cccnc1)S(=O)(=O)c1ccc2ccccc2c1	none
CCOc1ccc(-c2c(C(=O)N/N=C/c3ccccc3)nnn2-c2nonc2N)cc1	none
Cc1ccc(NC(=O)Cn2nc(C(=O)Nc3ccc(C)cc3)ccc2=O)cc1	dFosB act-1 inconclusive
COc1ccc(C(=O)CSc2nc(N)nc(SC)c2C#N)cc1	dFosB act-1 56.4 (no result: S100A4 MyoIIA) | dFosB act-2 inactive
CC(C)CNS(=O)(=O)c1ccc(NC(=O)Cn2nc(-c3ccc(F)cc3)ccc2=O)cc1	none (no result: S100A4 MyoIIA, C2C12 statin)
Cc1ccc(S(=O)(=O)Nc2cccc(-c3ccc4nncn4n3)c2)cc1	dFosB act-1 20 | dFosB act-2 inactive
O=C(NNC(=O)c1cccs1)c1cccc(F)c1	none
CC1CC(C)CN(C(=O)Cn2c(SCC(=O)N3CCc4ccccc4C3)nc3ccccc32)C1 (stereo not given)	dFosB act-1 24 (no result: S100A4 MyoIIA) | dFosB act-2 inactive
Cc1ccc(S(=O)(=O)NCCC(=O)NC(C)c2ccccc2)cc1 (stereo not given)	none
CCCNC(=S)N1CCN(C(c2ccccc2)c2ccccc2)CC1	none (no result: S100A4 MyoIIA, C2C12 statin)
COCCN(C(=O)COc1ccc(Cl)cc1)c1nnc(-c2cccnc2)s1	none (no result: S100A4 MyoIIA)
O=C(CSc1nnc2c(n1)[nH]c1ccc(S(=O)(=O)N3CCOCC3)cc12)Nc1ccccc1Cl	dFosB act-1 26 | dFosB act-2 inactive
